This note sets out measurements from ChEMBL document CHEMBL4406821, “Novel dual inhibitors targeting CDK4 and VEGFR2 synergistically suppressed cancer progression and angiogenesis” (Eur J Med Chem, 2019).

Molecules are shown by their SMILES. Calls of active or inactive are those of the source. The calls are words filed in the database; no cut-off is given here.

The subject of one data set is T47D. Kind of data set: Antiproliferative activity against human T47D cells assessed as reduction in cell viability at 20 to 40 nM incubated for 48 hrs by EdU staining based laser scanning confocal microscopy. Format: functional. The method in brief:
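Cells, 5×10^4, were seeded in 24-well plates and treated for 48 h. They were then labeled using an EdU Apollo 488 imaging kit with Hoechst 33342 nuclear stain and imaged by laser scanning confocal microscopy. Percent EdU-positive cells = EdU-positive/Hoechst-stained × 100%.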

The nature of data set [1]: AUMC (0 to t) in Sprague-Dawley rat at 10 mg/kg at 10 mg/kg, po by HPLC-MS analysis. The settings on record: in vivo. It counts as ADME, organism-based. The procedure, abridged: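 Rats fitted with jugular vein catheters for serial blood sampling. Compound dissolved in saline with 5% (v/v) DMSO and given as a single 10 mg/kg dose iv or po after an overnight fast, n = 5 per group. Plasma isolated at once and measured by HPLC with tandem MS detection. Parameters derived by noncompartmental fitting.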

Data set [2] concerns the target Cytoplasmic tyrosine-protein kinase BMX (Homo sapiens) (UniProt P51813). Kind of data set: Inhibition of recombinant full length human BMX at 1 uM using poly(Glu, Tyr) 4:1 as substrate incubated for 40 mins in presence of [gamma-33P]-ATP by scintillation counting method relative to control. The procedure, abridged:
(§1)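 Kinase panel profiling at 1 μM performed by Eurofins KinaseProfiler; percent inhibition reported as mean of two independent experiments.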

Data set [3] concerns the target Tyrosine-protein kinase CSK (Homo sapiens) (UniProt P41240). The data set is described as follows: Inhibition of recombinant full length human CSK at 1 uM using poly(Glu, Tyr) 4:1 as substrate incubated for 40 mins in presence of [gamma-33P]-ATP by scintillation counting method relative to control. The procedure, abridged: (§2)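 Tested at a single 1 uM in an outsourced commercial kinase-profiling panel, read as percent inhibition. Each value is the mean of two independent experiments.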

The target of data set [4] is Proto-oncogene tyrosine-protein kinase Src (Homo sapiens) (UniProt P12931). The data set is described as follows: Inhibition of full length recombinant human c-SRC at 1 uM using KVEKIGEGTYGVV as substrate incubated for 40 mins in presence of [gamma-33P]-ATP by scintillation counting method relative to control. The procedure, abridged: as §1
Data set [5] concerns Epidermal growth factor receptor (Homo sapiens), P00533 [T790M]. Kind of data set: Inhibition of recombinant human EGFR T790M mutant (696 to end residues) at 1 uM using poly(Glu, Tyr) 4:1 as substrate incubated for 40 mins in presence of [gamma-33P]-ATP by scintillation counting method relative to control.
Data set [6] deals with Ephrin type-A receptor 3 (Homo sapiens) (UniProt P29320). The data set is described as follows: Inhibition of recombinant human EPhA3 (578 to end residues) at 1 uM using poly(Glu, Tyr) 4:1 as substrate incubated for 40 mins in presence of [gamma-33P]-ATP by scintillation counting method relative to control.
The target of data set [7] is Ephrin type-A receptor 5 (Homo sapiens) (UniProt P54756). The data set is described as follows: Inhibition of recombinant human EPhA5 (655 to 956 residues) at 1 uM using poly(Glu, Tyr) 4:1 as substrate incubated for 40 mins in presence of [gamma-33P]-ATP by scintillation counting method relative to control.
For data set [8], the target named is Tyrosine-protein kinase Fyn (Homo sapiens) (UniProt P06241). Kind of data set: Inhibition of recombinant full length human FYN at 1 uM using KVEKIGEGTYGVVYK as substrate incubated for 40 mins in presence of [gamma-33P]-ATP by scintillation counting method relative to control. The method in brief: as §1
The target of data set [9] is MAP kinase-activated protein kinase 3 (Homo sapiens) (UniProt Q16644). Kind of data set: Inhibition of recombinant human MAPKAPK3 (2 to end residues) at 1 uM using KKLNRTLSVA as substrate incubated for 40 mins in presence of [gamma-33P]-ATP by scintillation counting method relative to control. The procedure, abridged:
as §2

Data set [10] addresses Dual specificity mitogen-activated protein kinase kinase 3 (Homo sapiens) (UniProt P46734). Kind of data set: Inhibition of recombinant human MKK3 at 1 uM incubated for 40 mins in presence of [gamma-33P]-ATP by scintillation counting method relative to control.
The target of data set [11] is Death-associated protein kinase 3 (Homo sapiens) (UniProt O43293). Kind of data set: Inhibition of recombinant human ZIPK (1 to 290 residues) at 1 uM using KKLNRTLSFAEPG as substrate incubated for 40 mins in presence of [gamma-33P]-ATP by scintillation counting method relative to control.
Data set [12] addresses Protein kinase C iota type (Homo sapiens) (UniProt P41743). Kind of data set: Inhibition of recombinant human full length PKCiota at 1 uM using ERMRPRKRQGSVRRRV as substrate incubated for 40 mins in presence of [gamma-33P]-ATP by scintillation counting method relative to control.
In data set [13] the target is Ribosomal protein S6 kinase alpha-6 (Homo sapiens) (UniProt Q9UK32). Kind of data set: Inhibition of recombinant human full length RSK4 at 1 uM using LRRASLG as substrate incubated for 40 mins in presence of [gamma-33P]-ATP by scintillation counting method relative to control.
In data set [14] the target is Mitogen-activated protein kinase 14 (Homo sapiens) (UniProt Q16539). Kind of data set: Inhibition of recombinant human full length SAPK2a at 1 uM using myelin basic protein as substrate incubated for 40 mins in presence of [gamma-33P]-ATP by scintillation counting method relative to control. The procedure, abridged: as §2
Data set [15] deals with [Pyruvate dehydrogenase (acetyl-transferring)] kinase isozyme 2, mitochondrial (Homo sapiens) (UniProt Q15119). Kind of data set: Inhibition of recombinant human PDHK2 at 1 uM incubated for 40 mins in presence of [gamma-33P]-ATP by scintillation counting method relative to control. The procedure, abridged: as §2
The target of data set [16] is CDK4/Cyclin D3 (Homo sapiens) (UniProt P11802+P30281). The data set is described as follows: Inhibition of recombinant human full length CDK4/cyclinD3 at 1 uM using Rb fragment as substrate incubated for 40 mins in presence of [gamma-33P]-ATP by scintillation counting method relative to control. It counts as protein-complex assay.
In a further data set the target is CDK2/Cyclin A2 (Homo sapiens, UniProt P24941). Kind of data set: Inhibition of recombinant human full length CDK2/CyclinA using as histone H1 substrate incubated for 40 mins in presence of [gamma-33P]-ATP by scintillation counting method. Format: protein-complex assay.
The subject of another data set is MDA-MB-231. Kind of data set: Induction of apoptosis in human MDA-MB-231 cells assessed as decrease in Bcl2 expression at 20 to 40 nM incubated for 48 hrs by Western blot analysis. Format: functional, cell-based. The method in brief: (§3)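 Cells were treated for 48 h, washed three times with PBS, and lysed in RIPA buffer. Immunoblots used anti-Rb, anti-phospho-Rb, anti-Ki67 and anti-Bcl-2 (each 1:1000), with β-actin as loading control.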
A general note: Immunoblotting shows a protein as a band on a membrane.

Data set [17] can be described thus: Toxicity in NOD/SCID BALB/c mouse xenografted with human SiHa cells assessed as effect on blood parameter by measuring PDW at 40 mg/kg, po administered once two days for 4 times by hematology analyzer. Format: organism-based. The settings on record: in vivo.
A further data set has as its system HeLa. Kind of data set: Induction of apoptosis in human HeLa cells assessed as decrease in Bcl2 expression at 80 nM incubated for 48 hrs by Western blot analysis. Format: functional, cell-based. The method in brief:
as §3

Sequence of Tyrosine-protein kinase CSK (Homo sapiens) (P41240 2-450 limits assumed): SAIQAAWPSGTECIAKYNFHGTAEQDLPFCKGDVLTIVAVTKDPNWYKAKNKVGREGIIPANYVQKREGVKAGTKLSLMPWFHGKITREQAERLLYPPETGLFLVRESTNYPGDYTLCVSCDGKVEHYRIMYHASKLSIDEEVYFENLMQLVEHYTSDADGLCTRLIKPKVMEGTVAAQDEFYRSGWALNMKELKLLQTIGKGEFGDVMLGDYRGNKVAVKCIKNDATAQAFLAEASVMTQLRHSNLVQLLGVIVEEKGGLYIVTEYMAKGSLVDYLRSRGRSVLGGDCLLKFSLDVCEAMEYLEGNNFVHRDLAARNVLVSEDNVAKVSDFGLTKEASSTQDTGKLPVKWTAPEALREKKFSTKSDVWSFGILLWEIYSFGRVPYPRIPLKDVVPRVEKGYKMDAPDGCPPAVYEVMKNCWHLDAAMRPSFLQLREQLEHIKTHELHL
Sequence of Mitogen-activated protein kinase 14 (Homo sapiens) (Q16539 whole entry): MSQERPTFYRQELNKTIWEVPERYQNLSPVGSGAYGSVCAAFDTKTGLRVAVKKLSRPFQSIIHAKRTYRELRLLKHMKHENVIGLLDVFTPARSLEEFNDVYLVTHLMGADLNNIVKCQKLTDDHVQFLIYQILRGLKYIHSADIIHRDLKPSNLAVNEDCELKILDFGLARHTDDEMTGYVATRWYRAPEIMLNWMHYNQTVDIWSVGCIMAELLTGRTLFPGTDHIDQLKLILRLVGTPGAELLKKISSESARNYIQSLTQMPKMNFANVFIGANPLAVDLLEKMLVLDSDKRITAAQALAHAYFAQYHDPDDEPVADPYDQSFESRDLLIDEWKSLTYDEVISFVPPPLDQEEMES
Sequence of Dual specificity mitogen-activated protein kinase kinase 3 (Homo sapiens) (P46734 whole entry, the tested form may be a part): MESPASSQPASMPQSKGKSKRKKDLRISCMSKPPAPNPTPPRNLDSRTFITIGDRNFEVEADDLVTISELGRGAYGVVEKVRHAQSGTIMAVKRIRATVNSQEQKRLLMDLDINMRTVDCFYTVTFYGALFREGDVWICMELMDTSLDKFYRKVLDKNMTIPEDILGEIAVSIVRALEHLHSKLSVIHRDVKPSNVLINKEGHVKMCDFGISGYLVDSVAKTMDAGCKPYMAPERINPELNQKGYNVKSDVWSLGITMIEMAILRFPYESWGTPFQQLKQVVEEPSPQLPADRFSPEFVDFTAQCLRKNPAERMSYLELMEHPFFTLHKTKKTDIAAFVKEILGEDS
Sequence of Protein kinase C iota type (Homo sapiens) (P41743 whole entry): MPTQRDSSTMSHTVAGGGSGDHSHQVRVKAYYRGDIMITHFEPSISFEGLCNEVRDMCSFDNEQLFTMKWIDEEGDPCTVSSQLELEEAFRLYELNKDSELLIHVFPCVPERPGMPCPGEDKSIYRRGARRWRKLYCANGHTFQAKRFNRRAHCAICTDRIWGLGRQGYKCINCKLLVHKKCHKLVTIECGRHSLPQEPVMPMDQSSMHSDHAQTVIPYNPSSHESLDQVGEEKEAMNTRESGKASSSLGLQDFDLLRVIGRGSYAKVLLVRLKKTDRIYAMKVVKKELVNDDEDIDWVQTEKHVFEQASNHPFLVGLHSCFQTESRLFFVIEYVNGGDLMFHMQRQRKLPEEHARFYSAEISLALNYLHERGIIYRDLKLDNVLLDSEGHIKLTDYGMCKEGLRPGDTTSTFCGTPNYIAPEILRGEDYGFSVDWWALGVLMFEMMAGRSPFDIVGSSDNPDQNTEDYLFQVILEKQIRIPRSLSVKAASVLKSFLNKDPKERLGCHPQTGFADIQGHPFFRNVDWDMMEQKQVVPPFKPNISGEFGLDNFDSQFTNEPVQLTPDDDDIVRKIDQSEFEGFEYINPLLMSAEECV
Sequence of Proto-oncogene tyrosine-protein kinase Src (Homo sapiens) (P12931 2-536 limits assumed): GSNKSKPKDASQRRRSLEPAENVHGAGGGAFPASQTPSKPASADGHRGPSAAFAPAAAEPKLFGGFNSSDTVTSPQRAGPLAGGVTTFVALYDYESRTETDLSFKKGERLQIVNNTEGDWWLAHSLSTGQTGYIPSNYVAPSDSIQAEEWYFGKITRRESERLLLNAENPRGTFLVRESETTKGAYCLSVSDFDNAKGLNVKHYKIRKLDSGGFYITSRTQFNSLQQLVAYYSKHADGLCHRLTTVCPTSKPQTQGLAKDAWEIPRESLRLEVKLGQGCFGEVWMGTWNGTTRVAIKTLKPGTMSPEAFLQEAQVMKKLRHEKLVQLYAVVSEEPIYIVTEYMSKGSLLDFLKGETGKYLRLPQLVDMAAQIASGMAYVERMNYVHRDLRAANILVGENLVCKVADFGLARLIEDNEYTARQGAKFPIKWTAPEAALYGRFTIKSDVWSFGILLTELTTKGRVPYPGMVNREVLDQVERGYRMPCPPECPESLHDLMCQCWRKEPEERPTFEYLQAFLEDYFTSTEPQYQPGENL
Sequence of Ephrin type-A receptor 3 (Homo sapiens) (P29320 whole entry, the tested form may be a part): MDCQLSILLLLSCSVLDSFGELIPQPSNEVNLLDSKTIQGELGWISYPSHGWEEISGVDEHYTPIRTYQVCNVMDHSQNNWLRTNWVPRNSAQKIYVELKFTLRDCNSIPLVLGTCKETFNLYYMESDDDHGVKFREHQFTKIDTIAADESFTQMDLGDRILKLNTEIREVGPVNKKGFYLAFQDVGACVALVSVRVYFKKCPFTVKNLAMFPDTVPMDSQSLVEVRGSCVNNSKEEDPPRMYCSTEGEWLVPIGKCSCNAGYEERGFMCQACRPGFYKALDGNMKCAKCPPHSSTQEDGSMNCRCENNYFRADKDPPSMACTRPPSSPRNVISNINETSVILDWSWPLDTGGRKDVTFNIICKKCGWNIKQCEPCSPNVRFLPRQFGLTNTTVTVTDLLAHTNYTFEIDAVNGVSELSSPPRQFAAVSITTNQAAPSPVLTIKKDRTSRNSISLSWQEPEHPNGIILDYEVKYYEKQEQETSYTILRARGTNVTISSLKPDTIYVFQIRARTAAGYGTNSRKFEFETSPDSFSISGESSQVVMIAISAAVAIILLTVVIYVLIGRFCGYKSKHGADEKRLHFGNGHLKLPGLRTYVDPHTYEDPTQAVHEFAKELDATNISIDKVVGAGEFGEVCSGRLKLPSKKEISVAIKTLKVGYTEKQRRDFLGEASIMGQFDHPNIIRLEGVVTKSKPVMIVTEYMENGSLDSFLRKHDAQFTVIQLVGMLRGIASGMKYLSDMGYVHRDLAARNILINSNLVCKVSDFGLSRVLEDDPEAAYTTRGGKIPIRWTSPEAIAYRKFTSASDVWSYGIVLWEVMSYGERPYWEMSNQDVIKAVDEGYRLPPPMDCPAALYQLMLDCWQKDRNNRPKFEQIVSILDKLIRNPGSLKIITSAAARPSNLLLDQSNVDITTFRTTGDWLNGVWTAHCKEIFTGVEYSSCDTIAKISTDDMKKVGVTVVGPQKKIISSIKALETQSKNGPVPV
Sequence of Ephrin type-A receptor 5 (Homo sapiens) (P54756 whole entry, the tested form may be a part): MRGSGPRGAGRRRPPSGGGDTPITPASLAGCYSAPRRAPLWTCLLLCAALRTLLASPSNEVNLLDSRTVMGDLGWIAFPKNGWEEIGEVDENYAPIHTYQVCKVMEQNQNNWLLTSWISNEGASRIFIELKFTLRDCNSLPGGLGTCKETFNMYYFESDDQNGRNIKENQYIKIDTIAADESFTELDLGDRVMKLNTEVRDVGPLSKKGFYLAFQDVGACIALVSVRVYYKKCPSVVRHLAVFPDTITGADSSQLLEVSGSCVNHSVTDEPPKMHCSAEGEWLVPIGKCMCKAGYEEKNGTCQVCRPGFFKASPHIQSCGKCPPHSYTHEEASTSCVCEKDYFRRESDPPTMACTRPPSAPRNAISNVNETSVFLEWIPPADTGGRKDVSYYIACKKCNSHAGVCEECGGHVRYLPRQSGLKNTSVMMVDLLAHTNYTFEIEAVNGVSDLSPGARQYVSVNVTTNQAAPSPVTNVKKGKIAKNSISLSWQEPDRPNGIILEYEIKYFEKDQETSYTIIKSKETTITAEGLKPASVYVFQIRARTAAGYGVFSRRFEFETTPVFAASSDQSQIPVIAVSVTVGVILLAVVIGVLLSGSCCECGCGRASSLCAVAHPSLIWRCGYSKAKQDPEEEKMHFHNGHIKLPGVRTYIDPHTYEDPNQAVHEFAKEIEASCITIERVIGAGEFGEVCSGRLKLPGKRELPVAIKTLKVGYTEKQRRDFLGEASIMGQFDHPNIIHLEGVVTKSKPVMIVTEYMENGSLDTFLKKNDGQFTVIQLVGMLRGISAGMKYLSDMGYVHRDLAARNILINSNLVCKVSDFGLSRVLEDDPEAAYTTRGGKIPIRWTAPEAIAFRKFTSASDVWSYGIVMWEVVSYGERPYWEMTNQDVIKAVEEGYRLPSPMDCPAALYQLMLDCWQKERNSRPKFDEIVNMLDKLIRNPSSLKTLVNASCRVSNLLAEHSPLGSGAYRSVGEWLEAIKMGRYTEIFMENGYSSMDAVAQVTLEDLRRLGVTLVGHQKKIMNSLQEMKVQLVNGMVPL
Sequence of Cytoplasmic tyrosine-protein kinase BMX (Homo sapiens) (P51813 whole entry): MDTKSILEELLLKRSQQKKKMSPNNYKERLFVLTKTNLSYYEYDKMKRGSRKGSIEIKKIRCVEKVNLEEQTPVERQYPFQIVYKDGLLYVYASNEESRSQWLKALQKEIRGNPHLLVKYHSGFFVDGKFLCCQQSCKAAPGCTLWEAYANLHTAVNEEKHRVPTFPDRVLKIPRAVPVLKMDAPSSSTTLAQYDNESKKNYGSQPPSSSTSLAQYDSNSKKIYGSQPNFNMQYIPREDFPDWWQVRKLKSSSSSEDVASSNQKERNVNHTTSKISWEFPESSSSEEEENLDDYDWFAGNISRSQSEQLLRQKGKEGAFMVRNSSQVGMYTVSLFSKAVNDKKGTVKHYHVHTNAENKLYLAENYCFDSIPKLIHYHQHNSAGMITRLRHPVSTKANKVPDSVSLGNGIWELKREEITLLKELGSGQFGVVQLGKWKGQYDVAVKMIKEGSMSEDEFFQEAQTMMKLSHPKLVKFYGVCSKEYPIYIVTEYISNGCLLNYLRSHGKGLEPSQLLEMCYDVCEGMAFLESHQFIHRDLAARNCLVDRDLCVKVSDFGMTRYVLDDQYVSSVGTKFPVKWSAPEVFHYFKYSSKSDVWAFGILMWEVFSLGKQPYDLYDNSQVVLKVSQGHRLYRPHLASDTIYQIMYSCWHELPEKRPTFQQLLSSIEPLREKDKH

In general, inhibition refers to the drop in the measured response relative to a control, in per cent. One may read the IC50 as the concentration that gives 50% inhibition. As to `Cc1ccc(NC(=O)C2(C(=O)Nc3ccc(Nc4ncc(F)c(-c5cc(F)c6nc(C)n(C(C)C)c6c5)n4)cc3)CC2)cc1`, in the data set on T47D, the inhibition entry is “Active”. The molecule also came in with an AUMCt in [1] of 21 mg/L.hr. The inhibition in [2] was 59%; in data set [3] it was 0%; in data set [4], 80%; in data set [5] it was 55%; in data set [6] it was 23%; in data set [7] it was 33%. Moreover, the inhibition turned out to be 32% in data set [8]; 0% in data set [9]; 8% in data set [10]; 12% in data set [11]; 5% in [12]; 22% in [13]. In addition, the inhibition is 0% in data set [14], 0% in data set [15] and 97% in data set [16]. Further, the IC50 on CDK2/Cyclin A2 stood at 230 nM. The result with MDA-MB-231 was Active. Besides, the Activity result in [17] is listed as “Non-Toxic”.

With `COc1cc2nccc(Oc3ccc(NC(=O)C4(C(=O)Nc5ccc(F)cc5)CC4)cc3)c2cc1OC` [CABOZANTINIB], the outcome in the data set on HeLa was Active.
